# The sample as a whole holds a higher share of hits than the screen did.
# Yeast eIF2B – modulators of yeast eIF2B activity | S. cerevisiae eIF2B-epsilon R284H, GCN4-lacZ luminescence | inhibition, % at 25 µM (by protocol) | actives 0.91% (n = 27,000) | AID 688;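 active = mutant luminescence inhibited past about 50% while wild type luminescence and mutant growth stay under set limits, limit read from the data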
#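 Material: yeast eIF2B-epsilon R284H mutant carrying GCN4–beta-galactosidase fusion. Medium: YPD yeast growth medium. Incubation: 16 h growth with compound at 30 °C, 90 min Beta-Glo step. Signal: Beta-Glo luminescence plus absorbance at 595 nm. Evaluation: % inhibition of reporter signal and growth versus controls. Doses: 25 µM single dose.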
# * marks the source's active call; other numbers are inactive results.
SMILES,Yeast eIF2B
CCn1c(CNc2nc3ccccc3n2C(C)C)nc2ccccc21,53*
CCOC(=O)c1c(N)sc(C(=O)N2CCCCC2)c1C,8
O=C(NCc1ccccc1)c1ccc(COCC(F)(F)F)o1,-6
CCn1ncc(C2=NOC(C(=O)NCc3ccc(Cl)cc3)C2)c1C (stereo not given),22
CCC(CC)COC(=O)C(C#N)c1nc2ccccc2nc1N1CCOCC1 (stereo not given),14
Clc1ccc(-c2nn3c(-c4cccc(Cl)c4)nnc3s2)cc1,3
Cc1nnc(SC(C)C(=O)NCC2CCCO2)n1-c1ccccc1 (stereo not given),43
CCC(Sc1nc2sc(C(=O)OC)c(C)c2c(=O)n1N)C(=O)N(CC)CC (stereo not given),7
Cc1cc(C)n(-c2ccc(C(=O)NC3=NCCS3)cc2)n1,23
COc1ccccc1C1CC(c2ccc(Cl)cc2)Nc2ncnn21 (stereo not given),-19
CCCc1nnc(NC(=O)CCC(=O)Nc2ccc(F)cc2)s1,-4
COc1cccc(N2CCN(Cc3ccsc3)CC2)c1,17
CC(C)n1c(CNC(=O)c2ccccc2)nc2ccccc21,-11
CC(NC(=O)c1cccs1)C(=O)NC1=NCCS1 (stereo not given),23
CCC(Sc1nc2sc(C(=O)OC)c(C)c2c(=O)n1N)C(=O)NCC1CCCO1 (stereo not given),50*
NC(=O)CCn1nc(-c2ccc(Cl)cc2)c2ccccc2c1=O,-28
CN(C)/C=C(/C#N)C(=O)c1cccc(Oc2ccc(C(C)(C)C)cc2)c1,22
COC(=O)c1cc2nc(-c3ccc(OC)cc3)cc(C(F)(F)F)n2n1,-11
Cc1c(Cl)cccc1-n1c(SCC(=O)NCc2ccccc2Cl)nnc1-c1ccncc1,-15
CCOC(=O)c1cnn2c(C(F)(F)F)cc(-c3ccccc3)nc12,-9
O=C(c1oc2ccccc2c1CSCc1ccccc1)N1CCN(c2ncccn2)CC1,-3
Cc1ccc(-c2nnc(N3CCCCC3)c3ccccc23)cc1S(=O)(=O)NCC1CCCO1 (stereo not given),13
Cc1ccc(-c2nnn(CC(=O)N(Cc3cccs3)C(C(=O)NC3CCCC3)c3ccncc3)n2)cc1 (stereo not given),3
OCCNc1nc(SCc2ccccc2)nc2sc3c(c12)CCC3,-14
Cc1cccc(C(=O)Nc2cccc(C(=O)N3CCOCC3)c2)c1,22
SMILES,Yeast eIF2B
COc1ccc(OC)c(Nc2nc(N)nc(CSc3nnc(-c4ccncc4)o3)n2)c1,-2
O=C(O)c1ccc(CSc2n[nH]c(-c3ccco3)n2)cc1,67*
COc1ccc(OC)c(C2=Nn3c(nnc3-c3cccc(OC(C)C)c3)SC2)c1,60*
COc1ccc(C(=O)Nc2cccc(C(=O)N3CCCC3)c2)cc1,36
NNC(=O)c1cnn(Cc2ccccc2)c1N,-22
COc1ccc(-c2nnn(CC(=O)N(Cc3ccc(F)cc3)C(C(=O)NC3CCCC3)c3ccc(F)cc3)n2)cc1 (stereo not given),56*
O=C(NCc1ccncc1)C1CCCCC1,10
Cc1ccc(NS(=O)(=O)c2ccc(NC(=O)c3ccc(Br)o3)cc2)c(C)c1,19
O=C(Cc1ccc(F)cc1)N(c1ccc(F)cc1)C1C=CS(=O)(=O)C1 (stereo not given),-26
O=c1c(C(c2ccccc2)c2c(O)sc3ccccc3c2=O)c(O)sc2ccccc12,8
CCOC(=O)C(NCc1ccc2c(c1)OCO2)(NC(=O)c1ccccc1)C(F)(F)F (stereo not given),10
COC(=O)c1nn2c(C(F)(F)F)cc(-c3ccc(Br)o3)nc2c1Br,54*
N#CC(C(=O)OC1CCCCC1)c1nc2ccccc2nc1N1CCOCC1 (stereo not given),51*
Clc1cccc(-c2nn3c(COc4ccccc4)nnc3s2)c1,56*
O=C(c1ccccc1)N(c1ccccc1)C1C=CS(=O)(=O)C1 (stereo not given),-2
CN(C)C(=O)Cn1nc(-c2ccccc2)c2ccccc2c1=O,10
CCCSc1nc(C)cc(C)c1C(N)=O,-5
N#CC(C(=O)NC1CCCCC1)c1nc2ccccc2nc1N1CCN(c2ccc(F)cc2)CC1 (stereo not given),23
CCn1c(NCc2ccccc2Cl)nc2ccccc21,19
CNC(=O)CCn1nc(-c2ccccc2)c2ccccc2c1=O,59*
CCCCCOC(=O)Nc1nnc(CCC)s1,51*
CCOc1cccc(-c2nnc3sc(-c4ccc(C)cc4)nn23)c1,36
COc1ccc(-c2nc(C#N)c(N3CCCCCC3)o2)cc1OC,15
COc1cc(C)nc(N(C)S(=O)(=O)c2ccccc2Cl)n1,-12
CCOC(=O)CN(C(=O)Cn1nnc(-c2ccc(OC)cc2)n1)C(C(=O)NC1CCCC1)c1ccc(F)cc1 (stereo not given),17
SMILES,Yeast eIF2B
O=C(c1ccc2c(c1)OCO2)N(c1ccc(F)cc1)C1C=CS(=O)(=O)C1 (stereo not given),56*
CC1CCC(NC(=O)c2ccc3nc[nH]c3c2)CC1 (stereo not given),30
COc1ccc(-c2nnc3n2N=C(C)CS3)cc1OC,26
COc1cccc(C(=O)Nc2cccc(C(=O)N3CCOCC3)c2)c1,59*
O=C(O)c1ccc(CSc2nnc(Cc3ccccc3)o2)cc1,13
CCOc1ccc(C2=Nn3c(nnc3-c3ccc(OC)cc3)SC2)cc1,20
O=[N+]([O-])CC(=Nc1ccc(Cl)cc1)N/N=C\c1oc(O)c2ccccc12,15
CC(=O)Nc1ccccc1Nc1cc(C#N)c(C#N)cc1[N+](=O)[O-],-23
COc1ccc2cc(C(=O)N3CCCCCC3)sc(=O)c2c1OC,22
COc1ccc(NC(C)=O)cc1NC(C)C(=O)Nc1cccc2ccccc12 (stereo not given),22
COc1ccc2cc3c(N)c(C(=O)N4CCCC4)sc3nc2c1,54*
COc1ccc(CNC(=O)C(c2ccc(C)o2)N(C(=O)c2csnn2)c2ccc(C(C)C)cc2)cc1 (stereo not given),13
COc1ccc(OC)c(NC(=O)Cc2coc3cc(C)cc(C)c23)c1,19
CCN1CCN(C(C(=O)NC2CCCCC2)c2ccc(Cl)cc2)CC1 (stereo not given),19
O=C(c1ccc(S(=O)(=O)N2CCOCC2)cc1)N(c1ccccc1)C1C=CS(=O)(=O)C1 (stereo not given),18
CC(C)C(=O)N(c1ccc(F)cc1)C1C=CS(=O)(=O)C1 (stereo not given),23
O=C(Cc1ccccc1)N(c1ccc(F)cc1)C1C=CS(=O)(=O)C1 (stereo not given),56*
N#Cc1nc(-c2cccs2)oc1NCc1ccc2c(c1)OCO2,12
CC(C)c1ccccc1NC(=O)c1cccc(NC(=O)c2ccccc2)c1,10
CC(C)C(NC(=O)c1ccccc1)C(=O)NC1=NCCS1 (stereo not given),52*
O=C(O)c1ccc(-n2nnnc2Oc2cccc3cccnc23)cc1,14
Cc1cccc(C)c1NC(=O)NC1(C(=O)NCCCN2CCOCC2)CCCCC1,25
N#Cc1ccc(-c2ccco2)nc1SCc1ccccc1,19
CCCc1nnc(NC(=O)CN2C(=O)c3ccccc3C2=O)s1,20
COc1ccc(OC)c(NC(=O)CSc2nnc(C3CCCCC3)n2-c2ccccc2)c1,15
Cn1c(C(=O)OC(C(=O)NCc2ccco2)c2ccncc2)cc2sccc21 (stereo not given),30
CC(C)C(=O)c1cn(CC(=O)N2CCCc3ccccc32)c2ccccc12,-5
